# Laboratory results as given in ChEMBL document CHEMBL2390927, “Design, synthesis and antimicrobial evaluation of novel benzimidazole type of Fluconazole analogues and their synergistic effects with Chloromycin, Norfloxacin and Fluconazole” (2013).
# Legend:
# Micrococcus luteus = assay: Antibacterial activity against Micrococcus luteus ATCC 4698 after 24 hrs by two-fold serial dilution method; assay type: functional; conditions: ATCC 4698, 24 h
# Procedure, shortened: (§1)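 MIC taken as the lowest concentration giving complete growth inhibition, by standard two-fold serial dilution in 96-well plates following NCCLS. Stocks in DMSO, diluted in Mueller–Hinton broth. Inoculum adjusted with sterile saline to 1 × 10⁵ CFU. DMSO with inoculum and no drug served as solvent control. Growth read visually and spectrophotometrically, in triplicate.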
# Staphylococcus aureus [1] = assay: Antibacterial activity against Staphylococcus aureus ATCC 6538 after 24 hrs by two-fold serial dilution method; assay type: functional; conditions: ATCC 6538, 24 h
# Candida = assay: Antifungal activity against Candida mycoderma after 24 hrs by two-fold serial dilution method; assay type: functional
# Procedure, shortened: (§2)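 Spore suspension in sterile distilled water from one-day-old cultures on Sabouraud agar, final 1–5 × 10³ spore mL⁻¹. Compound stocks diluted in sterile RPMI 1640 as two-fold serial dilutions in microdilution plates. MIC is the lowest concentration completely inhibiting growth. Growth monitored visually and spectrophotometrically, in triplicate.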
# Aspergillus flavus = assay: Antifungal activity against Aspergillus flavus after 24 hrs by two-fold serial dilution method; assay type: functional; procedure, shortened: as §2
# Bacillus = assay: Antibacterial activity against Bacillus proteus ATCC 13315 after 24 hrs by two-fold serial dilution method; assay type: functional; conditions: ATCC 13315, 24 h; procedure, shortened: as §1
# Staphylococcus aureus [2] = assay: Antibacterial activity against methicillin-resistant Staphylococcus aureus N315 after 24 hrs by two-fold serial dilution method; assay type: functional; conditions: N315, 24 h
# Salmonella typhi = assay: Antibacterial activity against Bacillus typhi after 24 hrs by two-fold serial dilution method; assay type: functional, Salmonella enterica subsp. enterica serovar Typhi; conditions: Salmonella enterica
# Procedure, shortened: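 Two-fold serial dilution in 96-well plates following NCCLS; compounds dissolved in DMSO as stocks, then diluted in Mueller-Hinton broth; bacterial suspension adjusted with sterile saline to 1 × 10⁵ CFU; MIC taken as lowest concentration completely inhibiting growth, monitored visually and spectrophotometrically; DMSO-plus-inoculum well as solvent control; triplicate.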
# Candida albicans = assay: Antifungal activity against Candida albicans ATCC 76615 after 24 hrs by two-fold serial dilution method; assay type: functional; conditions: ATCC 76615, 24 h; procedure, shortened: as §2
# Saccharomyces cerevisiae = assay: Antifungal activity against Saccharomyces cerevisiae after 24 hrs by two-fold serial dilution method; assay type: functional; procedure, shortened: as §2
# Bacillus subtilis = assay: Antibacterial activity against Bacillus subtilis ATCC 21216 after 24 hrs by two-fold serial dilution method; assay type: functional; conditions: ATCC 21216, 24 h; procedure, shortened: as §1
# Cyberlindnera jadinii = assay: Antifungal activity against Candida utilis after 24 hrs by two-fold serial dilution method; assay type: functional; conditions: Williopsis jadinii; procedure, shortened: as §2
# Pseudomonas aeruginosa = assay: Antibacterial activity against Pseudomonas aeruginosa ATCC 27853 after 24 hrs by two-fold serial dilution method; assay type: functional; conditions: ATCC 27853, 24 h; procedure, shortened: as §1
# Escherichia coli = assay: Antibacterial activity against Escherichia coli JM109 after 24 hrs by two-fold serial dilution method; assay type: functional; conditions: JM109, 24 h
compound,measurement,setting,value
Fc1ccc(CN(Cc2nc3ccccc3[nH]2)c2ccc(Cl)cc2Cl)c(F)c1,MIC,Micrococcus luteus,128 µg/mL
same,MIC,Staphylococcus aureus [1],64 µg/mL
same,MIC,Candida,32 µg/mL
same,MIC,Aspergillus flavus,64 µg/mL
same,MIC,Bacillus,16 µg/mL
same,MIC,Staphylococcus aureus [2],64 µg/mL
same,MIC,Salmonella typhi,32 µg/mL
same,MIC,Candida albicans,32 µg/mL
same,MIC,Saccharomyces cerevisiae,32 µg/mL
same,MIC,Bacillus subtilis,16 µg/mL
same,MIC,Cyberlindnera jadinii,64 µg/mL
same,MIC,Pseudomonas aeruginosa,128 µg/mL
same,MIC,Escherichia coli,64 µg/mL
FC(F)(F)c1cc(N(Cc2nc3ccccc3[nH]2)Cc2ccc(Cl)cc2Cl)cc(C(F)(F)F)c1,MIC,Micrococcus luteus,128 µg/mL
same,MIC,Staphylococcus aureus [1],64 µg/mL
same,MIC,Candida,64 µg/mL
same,MIC,Aspergillus flavus,64 µg/mL
same,MIC,Bacillus,32 µg/mL
same,MIC,Staphylococcus aureus [2],64 µg/mL
same,MIC,Salmonella typhi,64 µg/mL
same,MIC,Candida albicans,64 µg/mL
same,MIC,Saccharomyces cerevisiae,32 µg/mL
same,MIC,Bacillus subtilis,64 µg/mL
same,MIC,Cyberlindnera jadinii,64 µg/mL
same,MIC,Pseudomonas aeruginosa,128 µg/mL
same,MIC,Escherichia coli,64 µg/mL
Cc1cc(=O)oc2cc(OCCCCCCN(Cc3nc4ccccc4[nH]3)c3ccc(F)cc3)ccc12,MIC,Micrococcus luteus,128 µg/mL
same,MIC,Staphylococcus aureus [1],32 µg/mL
same,MIC,Candida,32 µg/mL
same,MIC,Aspergillus flavus,32 µg/mL
same,MIC,Bacillus,64 µg/mL
same,MIC,Staphylococcus aureus [2],128 µg/mL
same,MIC,Salmonella typhi,64 µg/mL
same,MIC,Candida albicans,16 µg/mL
same,MIC,Saccharomyces cerevisiae,32 µg/mL
same,MIC,Bacillus subtilis,16 µg/mL
same,MIC,Cyberlindnera jadinii,16 µg/mL
same,MIC,Pseudomonas aeruginosa,16 µg/mL
same,MIC,Escherichia coli,128 µg/mL
CC(=O)c1cc2ccc(OCc3ccc(CN(Cc4nc5ccccc5[nH]4)c4ccc(C)cc4)cc3)cc2oc1=O,MIC,Micrococcus luteus,128 µg/mL
same,MIC,Staphylococcus aureus [1],128 µg/mL
same,MIC,Candida,128 µg/mL
same,MIC,Aspergillus flavus,64 µg/mL
same,MIC,Bacillus,256 µg/mL
same,MIC,Staphylococcus aureus [2],64 µg/mL
same,MIC,Salmonella typhi,128 µg/mL
same,MIC,Candida albicans,64 µg/mL
same,MIC,Saccharomyces cerevisiae,32 µg/mL
same,MIC,Bacillus subtilis,64 µg/mL
same,MIC,Cyberlindnera jadinii,64 µg/mL
same,MIC,Pseudomonas aeruginosa,128 µg/mL
same,MIC,Escherichia coli,128 µg/mL
Fc1ccccc1N(CCCCn1c2ccccc2c2ccccc21)Cc1nc2ccccc2[nH]1,MIC,Micrococcus luteus,128 µg/mL
same,MIC,Staphylococcus aureus [1],64 µg/mL
same,MIC,Candida,64 µg/mL
same,MIC,Aspergillus flavus,64 µg/mL
same,MIC,Bacillus,64 µg/mL
same,MIC,Staphylococcus aureus [2],128 µg/mL
same,MIC,Salmonella typhi,128 µg/mL
same,MIC,Candida albicans,32 µg/mL
same,MIC,Saccharomyces cerevisiae,64 µg/mL
same,MIC,Bacillus subtilis,64 µg/mL
same,MIC,Cyberlindnera jadinii,32 µg/mL
same,MIC,Pseudomonas aeruginosa,64 µg/mL
same,MIC,Escherichia coli,128 µg/mL
Cc1ccc(N(Cc2cccc(Cl)c2)Cc2nc3ccccc3[nH]2)cc1,MIC,Micrococcus luteus,128 µg/mL
same,MIC,Staphylococcus aureus [1],32 µg/mL
same,MIC,Candida,32 µg/mL
same,MIC,Aspergillus flavus,64 µg/mL
same,MIC,Bacillus,128 µg/mL
same,MIC,Staphylococcus aureus [2],128 µg/mL
same,MIC,Salmonella typhi,16 µg/mL
same,MIC,Candida albicans,32 µg/mL
same,MIC,Saccharomyces cerevisiae,64 µg/mL
same,MIC,Bacillus subtilis,64 µg/mL
same,MIC,Cyberlindnera jadinii,32 µg/mL
same,MIC,Pseudomonas aeruginosa,32 µg/mL
same,MIC,Escherichia coli,32 µg/mL
Cc1ccc(N(Cc2ccc(Cl)cc2)Cc2nc3ccccc3[nH]2)cc1,MIC,Micrococcus luteus,128 µg/mL
same,MIC,Staphylococcus aureus [1],32 µg/mL
same,MIC,Candida,32 µg/mL
same,MIC,Aspergillus flavus,128 µg/mL
same,MIC,Bacillus,32 µg/mL
same,MIC,Staphylococcus aureus [2],64 µg/mL
same,MIC,Salmonella typhi,64 µg/mL
same,MIC,Candida albicans,64 µg/mL
same,MIC,Saccharomyces cerevisiae,128 µg/mL
same,MIC,Bacillus subtilis,64 µg/mL
same,MIC,Cyberlindnera jadinii,64 µg/mL
same,MIC,Pseudomonas aeruginosa,64 µg/mL
same,MIC,Escherichia coli,32 µg/mL
Cc1ccc(N(Cc2ccc([N+](=O)[O-])cc2)Cc2nc3ccccc3[nH]2)cc1,MIC,Micrococcus luteus,128 µg/mL
same,MIC,Staphylococcus aureus [1],32 µg/mL
same,MIC,Candida,64 µg/mL
same,MIC,Aspergillus flavus,128 µg/mL
same,MIC,Bacillus,64 µg/mL
same,MIC,Staphylococcus aureus [2],256 µg/mL
same,MIC,Salmonella typhi,64 µg/mL
same,MIC,Candida albicans,128 µg/mL
same,MIC,Saccharomyces cerevisiae,64 µg/mL
same,MIC,Bacillus subtilis,64 µg/mL
same,MIC,Cyberlindnera jadinii,64 µg/mL
same,MIC,Pseudomonas aeruginosa,64 µg/mL
same,MIC,Escherichia coli,64 µg/mL
Cc1ccc(N(Cc2nc3ccccc3[nH]2)Cc2ccc(F)cc2F)cc1,MIC,Micrococcus luteus,64 µg/mL
same,MIC,Staphylococcus aureus [1],16 µg/mL
same,MIC,Candida,32 µg/mL
same,MIC,Aspergillus flavus,32 µg/mL
same,MIC,Bacillus,64 µg/mL
same,MIC,Staphylococcus aureus [2],16 µg/mL
same,MIC,Salmonella typhi,32 µg/mL
same,MIC,Candida albicans,32 µg/mL
same,MIC,Saccharomyces cerevisiae,64 µg/mL
same,MIC,Bacillus subtilis,32 µg/mL
same,MIC,Cyberlindnera jadinii,32 µg/mL
same,MIC,Pseudomonas aeruginosa,32 µg/mL
same,MIC,Escherichia coli,128 µg/mL
Cc1ccc(N(Cc2nc3ccccc3[nH]2)Cc2ccc(Cl)cc2Cl)cc1,MIC,Micrococcus luteus,128 µg/mL
same,MIC,Staphylococcus aureus [1],64 µg/mL
same,MIC,Candida,128 µg/mL
same,MIC,Aspergillus flavus,128 µg/mL
same,MIC,Bacillus,32 µg/mL
same,MIC,Staphylococcus aureus [2],64 µg/mL
same,MIC,Salmonella typhi,64 µg/mL
same,MIC,Candida albicans,64 µg/mL
same,MIC,Saccharomyces cerevisiae,64 µg/mL
same,MIC,Bacillus subtilis,32 µg/mL
same,MIC,Cyberlindnera jadinii,64 µg/mL
same,MIC,Pseudomonas aeruginosa,64 µg/mL
same,MIC,Escherichia coli,32 µg/mL
Cc1ccc(N(Cc2ccc(Cl)c(Cl)c2)Cc2nc3ccccc3[nH]2)cc1,MIC,Micrococcus luteus,64 µg/mL
same,MIC,Staphylococcus aureus [1],32 µg/mL
same,MIC,Candida,128 µg/mL
same,MIC,Aspergillus flavus,128 µg/mL
same,MIC,Bacillus,128 µg/mL
same,MIC,Staphylococcus aureus [2],64 µg/mL
same,MIC,Salmonella typhi,64 µg/mL
same,MIC,Candida albicans,128 µg/mL
same,MIC,Saccharomyces cerevisiae,128 µg/mL
same,MIC,Bacillus subtilis,128 µg/mL
same,MIC,Cyberlindnera jadinii,64 µg/mL
same,MIC,Pseudomonas aeruginosa,128 µg/mL
same,MIC,Escherichia coli,64 µg/mL
Fc1ccc(N(Cc2nc3ccccc3[nH]2)Cc2ccc(Cl)cc2Cl)c(F)c1,MIC,Micrococcus luteus,64 µg/mL
same,MIC,Staphylococcus aureus [1],64 µg/mL
same,MIC,Candida,64 µg/mL
same,MIC,Aspergillus flavus,64 µg/mL
same,MIC,Bacillus,32 µg/mL
same,MIC,Staphylococcus aureus [2],128 µg/mL
same,MIC,Salmonella typhi,128 µg/mL
same,MIC,Candida albicans,128 µg/mL
same,MIC,Saccharomyces cerevisiae,32 µg/mL
same,MIC,Bacillus subtilis,64 µg/mL
same,MIC,Cyberlindnera jadinii,32 µg/mL
same,MIC,Pseudomonas aeruginosa,64 µg/mL
same,MIC,Escherichia coli,32 µg/mL
CCCCCCCCN(Cc1nc2ccccc2[nH]1)c1ccc(C)cc1.Cl.Cl,MIC,Micrococcus luteus,64 µg/mL
same,MIC,Staphylococcus aureus [1],64 µg/mL
same,MIC,Candida,128 µg/mL
same,MIC,Aspergillus flavus,128 µg/mL
same,MIC,Bacillus,64 µg/mL
same,MIC,Staphylococcus aureus [2],128 µg/mL
same,MIC,Salmonella typhi,64 µg/mL
same,MIC,Candida albicans,64 µg/mL
same,MIC,Saccharomyces cerevisiae,64 µg/mL
same,MIC,Bacillus subtilis,128 µg/mL
same,MIC,Cyberlindnera jadinii,64 µg/mL
same,MIC,Pseudomonas aeruginosa,128 µg/mL
same,MIC,Escherichia coli,128 µg/mL
O=C(N[C@H](CO)[C@H](O)c1ccc([N+](=O)[O-])cc1)C(Cl)Cl [CHLORAMPHENICOL],MIC,Micrococcus luteus,8 µg/mL
same,MIC,Staphylococcus aureus [1],8 µg/mL
same,MIC,Bacillus,32 µg/mL
same,MIC,Salmonella typhi,32 µg/mL
same,MIC,Bacillus subtilis,32 µg/mL
OC(Cn1cncn1)(Cn1cncn1)c1ccc(F)cc1F [FLUCONAZOLE],MIC,Candida,4 µg/mL
same,MIC,Aspergillus flavus,256 µg/mL
same,MIC,Candida albicans,1 µg/mL
same,MIC,Saccharomyces cerevisiae,16 µg/mL
same,MIC,Cyberlindnera jadinii,8 µg/mL
CCn1cc(C(=O)O)c(=O)c2cc(F)c(N3CCNCC3)cc21 [NORFLOXACIN],MIC,Micrococcus luteus,1 µg/mL
same,MIC,Staphylococcus aureus [1],8 µg/mL
same,MIC,Bacillus,4 µg/mL
same,MIC,Staphylococcus aureus [2],1 µg/mL
same,MIC,Salmonella typhi,1 µg/mL
same,MIC,Bacillus subtilis,2 µg/mL
same,MIC,Pseudomonas aeruginosa,1 µg/mL
same,MIC,Escherichia coli,1 µg/mL
